The values below come from ChEMBL document CHEMBL5233202, “Metabolically stable apelin-analogues, incorporating cyclohexylalanine and homoarginine, as potent apelin receptor activators” (RSC Med Chem, 2021).

Series [1] has as its target T1, Apelin receptor (Homo sapiens, UniProt P35414).
T1 sequence (P35414 whole entry): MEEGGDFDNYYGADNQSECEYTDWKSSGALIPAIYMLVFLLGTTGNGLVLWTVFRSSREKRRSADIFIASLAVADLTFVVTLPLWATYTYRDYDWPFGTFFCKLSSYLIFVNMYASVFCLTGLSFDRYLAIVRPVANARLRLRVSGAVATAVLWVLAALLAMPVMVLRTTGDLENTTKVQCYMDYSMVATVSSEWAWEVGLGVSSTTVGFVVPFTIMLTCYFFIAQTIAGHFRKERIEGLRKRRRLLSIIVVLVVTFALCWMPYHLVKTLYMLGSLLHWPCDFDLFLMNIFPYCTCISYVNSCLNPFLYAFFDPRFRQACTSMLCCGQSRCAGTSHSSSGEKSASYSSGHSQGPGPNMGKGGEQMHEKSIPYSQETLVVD
The experiment in a line: Activation of recombinant human APJ receptor expressed in rat Chem-5 cells assessed as increase in Ca2+ mobilization by FLIPR Calcium 6-QF fluorescent dye based assay. The class given is cell-based. The procedure, abridged:
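Frozen Chem-5 cells stably expressing human APJ, thawed per supplier protocol, loaded 1 h with Calcium 6-QF dye in HBSS/20 mM HEPES/0.2% DMSO/2.5 mM probenecid, pH 7.6. Cells washed three times and rested 10 min, then read on FLIPR. Agonist response taken as maximum fluorescence change over baseline. pEC50 from four-parameter logistic fit; triplicates.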

Series [2] can be described thus: Stability in mouse plasma assessed as half life at 1 mM measured for 24 hrs by LC-MS analysis. The series is classed as ADME, cell-free. The gist of the method:
(§1)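 Plasma (20 μL, human or murine) prewarmed to 37 °C, then 5 μL of 1 mM peptide added and incubated at 37 °C. Samples quenched at 1, 3, 6 and 24 h with 6 M GuHCl/80% ACN and Dans-YVG internal standard, centrifuged, solid-phase extracted and analyzed by LC-MS. Peptide/standard peak-area ratio normalized to 0 h; triplicates.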

Series [3] relates to Mus musculus. The series is described as follows: Hypotensive effect in anesthetized wild type mouse assessed as change in mean arterial blood pressure at 1.4 uM/Kg, iv administered via right jugular vein measured for 60 mins. The class given is functional. The following applies: 1 h. The gist of the method:
(§2)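 Anesthetized mice received peptide at 1.4 μM kg−1 body weight, or equal-volume saline, by injection into the right jugular vein (n = 3). HR, MABP, SBP and DBP were recorded from blood pressure traces and reported as mean ± S.E.M.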

Series [4] has as its system Mus musculus. The series is described as follows: Hypotensive effect in anesthetized wild type mouse assessed as total time duration of hypotensive effect at 1.4 uM/Kg, iv administered via right jugular vein measured for 60 mins. The series is classed as functional. The following applies: 1 h. The procedure, abridged: as §2
In series [5] the target is T2, Neprilysin (Homo sapiens, UniProt P08473). The series is described as follows: Proteolytic stability assessed as recombinant human NEP-mediated compound degradation incubated for 24 hrs by LC-MS analysis. The series is classed as ADME. The gist of the method: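 Recombinant human NEP diluted to 2 ng μL−1 in NEP-B buffer and preincubated 10 min at 37 °C. Peptide (1 mM aqueous solution) added and incubated at 37 °C. Aliquots taken at 0, 2, 10, 20 and 48 h, quenched and quantified by LC-MS; triplicate per time point.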

In series [6] the target is T3, Apelin receptor (Rattus norvegicus, UniProt Q9JHG3).
T3 sequence (Q9JHG3 whole entry): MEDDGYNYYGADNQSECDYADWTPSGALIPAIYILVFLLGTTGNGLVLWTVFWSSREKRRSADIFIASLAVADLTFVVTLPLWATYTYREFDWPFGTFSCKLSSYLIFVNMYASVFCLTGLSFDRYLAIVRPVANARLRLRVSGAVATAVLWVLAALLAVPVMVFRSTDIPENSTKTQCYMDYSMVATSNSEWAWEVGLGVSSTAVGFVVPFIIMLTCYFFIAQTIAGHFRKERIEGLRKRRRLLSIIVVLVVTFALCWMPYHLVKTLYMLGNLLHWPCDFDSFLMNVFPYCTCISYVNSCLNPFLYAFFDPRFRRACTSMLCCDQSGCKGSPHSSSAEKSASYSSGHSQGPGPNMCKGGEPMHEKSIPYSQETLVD
The experiment in a line: Displacement of [125I]-pyr-1-apelin-13 from EGFP tagged rat apelin receptor expressed in CHO cell membrane incubated for 3 hrs by gamma counter analysis. The series is classed as cell membranes. The gist of the method: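 Crude membranes (1 μg/assay) from CHO cells stably expressing wild-type rat APJ-EGFP, incubated 3 h at 20 °C with 0.2 nM [125I]-pyr-1-apelin-13 (Lys8 Bolton–Hunter monoiodinated) and competitor at various concentrations. Binding buffer: 50 mM HEPES, 5 mM MgCl2, 1% BSA, pH 7.5. Quenched with cold buffer, GF/C filtered and washed, gamma counted; triplicates.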

Series [7] in a line: Stability in human plasma assessed as half life at 1 mM measured for 24 hrs by LC-MS analysis. The class given is ADME, cell-free. The procedure, abridged:
as §1

Series [8] can be described thus: Protein binding in pooled human plasma at 100 uM incubated for 3 hrs by equilibrium dialysis method. The class given is ADME, cell-free. The conditions noted are these: read-out: PPB (converted). The procedure, abridged:
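Equilibrium dialysis. DMSO stock (1 mM) diluted to 100 μM final in 55% pooled human plasma stabilized with EDTA and MLN-4760, dialyzed against PBS pH 7.4 at 37 °C, 120 rpm, 3 h. Retentate diluted with PBS and dialysate with plasma, then quenched with 10% TFA/acetonitrile. Dans-YVG internal standard added, centrifuged, LC-MS.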

Series [9] addresses T2, Neprilysin. The series is described as follows: Proteolytic stability assessed as recombinant human NEP-mediated compound degradation by measuring half life incubated for 24 hrs by LC-MS analysis. The series is classed as ADME. The conditions noted are these: 24 h.

Non-standard residues stand in square brackets, D forms with d. Residues, ends and D or L forms follow the SMILES beside them. Phe(4-Br) = N[C@@H](Cc1ccc(Br)cc1)C(=O)O; NMeCha = CN[C@@H](CC1CCCCC1)C(=O)O; hArg = N=C(N)NCCCC[C@H](N)C(=O)O; NMeL = CN[C@@H](CC(C)C)C(=O)O; Nle = CCCC[C@H](N)C(=O)O; Aib = CC(C)(N)C(=O)O

T2 sequence (P08473 whole entry): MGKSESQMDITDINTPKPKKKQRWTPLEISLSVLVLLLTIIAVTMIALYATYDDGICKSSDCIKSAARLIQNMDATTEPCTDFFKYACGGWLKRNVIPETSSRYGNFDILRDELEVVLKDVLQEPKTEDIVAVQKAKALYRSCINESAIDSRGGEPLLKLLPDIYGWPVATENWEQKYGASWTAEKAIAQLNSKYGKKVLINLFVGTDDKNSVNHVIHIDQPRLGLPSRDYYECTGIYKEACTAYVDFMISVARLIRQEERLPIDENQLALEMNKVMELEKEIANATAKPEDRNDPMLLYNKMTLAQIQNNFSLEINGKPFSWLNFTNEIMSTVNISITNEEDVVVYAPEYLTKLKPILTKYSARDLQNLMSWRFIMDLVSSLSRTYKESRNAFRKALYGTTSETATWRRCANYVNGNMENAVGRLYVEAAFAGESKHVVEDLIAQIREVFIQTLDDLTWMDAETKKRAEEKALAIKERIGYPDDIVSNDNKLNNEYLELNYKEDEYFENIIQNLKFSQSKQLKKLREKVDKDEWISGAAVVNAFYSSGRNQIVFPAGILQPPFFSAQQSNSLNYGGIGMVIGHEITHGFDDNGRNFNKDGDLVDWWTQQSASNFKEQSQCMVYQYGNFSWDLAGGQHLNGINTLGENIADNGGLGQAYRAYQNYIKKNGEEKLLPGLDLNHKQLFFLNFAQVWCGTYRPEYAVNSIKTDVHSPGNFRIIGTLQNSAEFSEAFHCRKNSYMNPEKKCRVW

Regarding `CCCC[C@H](NC(=O)[C@@H]1CCCN1C(=O)CNC(=O)[C@H](CCCCN)NC(=O)[C@H](Cc1c[nH]cn1)NC(=O)[C@H](CO)NC(=O)[C@H](CC(C)C)N(C)C(=O)[C@H](CCCCNC(=N)N)NC(=O)[C@@H]1CCCN1C(=O)[C@H](CCCNC(=N)N)NC(=O)[C@H](CCC(N)=O)NC(=O)[C@H](CCCNC(=N)N)NC(=O)[C@H](CCCNC(=N)N)NC(=O)[C@H](Cc1ccccc1)NC(=O)[C@@H](N)CCCCN)C(=O)NC(C)(C)C(=O)N[C@@H](Cc1ccc(Br)cc1)C(=O)O` (H-KFRRQRP[hArg][NMeL]SHKGP[Nle][Aib][Phe(4-Br)]-OH), the EC50 at Apelin receptor [1] was 275 nM. In addition, the half-life at 1000 µM is 22.8 min in [2] and 338 min in series [7]. Further, in the series on Mus musculus [3], the Activity amounted to 34.69 mmHg. Also, the Time with Mus musculus [4] is reported as 60 min. Besides, the Stability result on Neprilysin [5] is “Stable”. For the same compound, at Apelin receptor [6], the Ki was 1.41 nM.

Regarding `CCCC[C@H](NC(=O)[C@@H]1CCCN1C(=O)CNC(=O)[C@H](CCCCN)NC(=O)[C@H](Cc1c[nH]cn1)NC(=O)[C@H](CO)NC(=O)[C@H](CC1CCCCC1)N(C)C(=O)[C@H](CCCCNC(=N)N)NC(=O)[C@@H]1CCCN1C(=O)[C@H](CCCNC(=N)N)NC(=O)[C@H](CCC(N)=O)NC(=O)[C@H](CCCNC(=N)N)NC(=O)[C@H](CCCNC(=N)N)NC(=O)[C@H](Cc1ccccc1)NC(=O)[C@@H](N)CCCCN)C(=O)NC(C)(C)C(=O)N[C@@H](Cc1ccc(Br)cc1)C(=O)O` (H-KFRRQRP[hArg][NMeCha]SHKGP[Nle][Aib][Phe(4-Br)]-OH), the EC50 on Apelin receptor [1] was 72.4 nM. Also, the half-life at 1000 µM in [2] is 21.6 min; in [7], 205 min. For the same compound, the fraction unbound at 3 h, 100 µM in series [8] was 0.31. The Activity with Mus musculus [3] was determined as 47.57 mmHg. In addition, the Time in the series with Mus musculus [4] is 60 min. For the same compound, the Stability entry on Neprilysin [5] is “Stable”. On Apelin receptor [6], this compound showed a Ki of 0.646 nM.

In the case of `CCCC[C@H](NC(=O)[C@@H]1CCCN1C(=O)CNC(=O)[C@H](CCCCN)NC(=O)[C@H](Cc1c[nH]cn1)NC(=O)[C@H](CO)NC(=O)[C@H](CC1CCCCC1)N(C)C(=O)[C@H](CCCNC(=N)N)NC(=O)[C@@H]1CCCN1C(=O)[C@H](CCCNC(=N)N)NC(=O)[C@H](CCC(N)=O)NC(=O)[C@H](CCCNC(=N)N)NC(=O)[C@H](CCCNC(=N)N)NC(=O)[C@H](Cc1ccccc1)NC(=O)[C@@H](N)CCCCN)C(=O)NC(C)(C)C(=O)N[C@@H](Cc1ccc(Br)cc1)C(=O)O` (H-KFRRQRPR[NMeCha]SHKGP[Nle][Aib][Phe(4-Br)]-OH), the EC50 at Apelin receptor [1] was 16.2 nM. Moreover, the half-life at 1000 µM in series [2] was 26.4 min; in series [7], 174 min. The fraction unbound at 3 h, 100 µM in [8] is 0.32. Moreover, in the series with Mus musculus [3], the Activity came out at 28.83 mmHg. Moreover, in the series with Mus musculus [4], the Time was 60 min. The Stability result on Neprilysin [5] is “Stable”. The Ki at Apelin receptor [6] was 2 nM.

For `CCCC[C@H](NC(=O)[C@@H]1CCCN1C(=O)CNC(=O)[C@H](CCCCN)NC(=O)[C@H](Cc1c[nH]cn1)NC(=O)[C@H](CO)NC(=O)[C@H](CC(C)C)NC(=O)[C@H](CCCNC(=N)N)NC(=O)[C@@H]1CCCN1C(=O)[C@H](CCCNC(=N)N)NC(=O)[C@H](CCC(N)=O)NC(=O)[C@H](CCCNC(=N)N)NC(=O)[C@H](CCCNC(=N)N)NC(=O)[C@H](Cc1ccccc1)NC(=O)[C@@H](N)CCCCN)C(=O)NC(C)(C)C(=O)N[C@@H](Cc1ccc(Br)cc1)C(=O)O` (H-KFRRQRPRLSHKGP[Nle][Aib][Phe(4-Br)]-OH), at Apelin receptor [1], the EC50 is 4.27 nM. On Neprilysin [9], the t1/2 turned out to be 657 min. Further, the fraction unbound at 3 h, 100 µM in [8] was 0.43. Also, in the series with Mus musculus [3], the Activity was 10.24 mmHg. Moreover, the Time in the series with Mus musculus [4] came out at 33 min. In series [7], the half-life at 1000 µM was 54 min.
